Where “and” joins values, the source holds several entries; their conditions need not be identical. Identical values can stand only once.
Columns and labels:
[1] = (§1) Biodistribution ratio measured as the ratio of compound present in brain to that of blood at 4 hr after intravenous injection; assay type: ADME, organism-based; details: rat, brain / blood
How it was run: (§2)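 Male Sprague-Dawley rats (225-300 g) given 0.2 mL saline containing [125I]-labeled ligand (2-5 μCi, ~2200 Ci/mmol) via femoral vein under ether anesthesia; sacrificed at set times by cardiac excision. Brain and blood weighed and gamma-counted against diluted injectate; ratio taken from % dose/gram values, 3 rats per time point.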

Rattus norvegicus [2] = assay: as §1; assay type: ADME, organism-based; details: brain, 4 h; how it was run: as §2
Rattus norvegicus [3] = assay: Ratio of regional brain distribution in striatum to that of cerebellum at 4 hr after intravenous injection; assay type: ADME, organism-based; details: in vivo
How it was run: (§3)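 After femoral-vein injection of [125I]-labeled ligand (2-5 μCi, ~2200 Ci/mmol, 0.2 mL saline, ether anesthesia) into male Sprague-Dawley rats (225-300 g), brains were dissected into cortex, striatum and cerebellum, weighed and gamma-counted. % dose/gram calculated against diluted initial dose; regional ratio = % dose/gram of region divided by that of cerebellum.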

Rattus norvegicus [4] = assay: Regional brain distribution of compound in rats cerebellum after an intravenous injection was measured at 1 hr; assay type: ADME, organism-based; details: in vivo; how it was run: as §3
Rattus norvegicus [5] = assay: Regional brain distribution of compound in rats cerebellum after an intravenous injection was measured at 2 min; assay type: ADME, organism-based; details: in vivo; how it was run: as §3
Rattus norvegicus [6] = assay: Regional brain distribution of compound in rats cerebellum after an intravenous injection was measured at 30 min; assay type: ADME, organism-based; details: in vivo, 0.5 h; how it was run: as §3
Rattus norvegicus [7] = assay: Regional brain distribution of compound in rats cerebellum after an intravenous injection was measured at 4 hr; assay type: ADME, organism-based; details: in vivo; how it was run: as §3
Rattus norvegicus [8] = assay: Regional brain distribution of compound in rats striatum after an intravenous injection was measured at 1 hr; assay type: ADME, organism-based; details: in vivo; how it was run: as §3
Rattus norvegicus [9] = assay: Regional brain distribution of compound in rats striatum after an intravenous injection was measured at 30 min; assay type: ADME, organism-based; details: in vivo, 0.5 h; how it was run: as §3
Rattus norvegicus [10] = assay: Regional brain distribution of compound in rats striatum after an intravenous injection was measured at 4 hr; assay type: ADME, organism-based; details: in vivo; how it was run: as §3
Rattus norvegicus [11] = assay: Biodistribution of compound in rats blood after an intravenous injection was measured at 1 hr; assay type: ADME, organism-based; details: in vivo
How it was run: (§4)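 Male Sprague-Dawley rats (225-300 g), free access to food and water. Under ether anesthesia, given 0.2 mL saline containing 125I-labelled ligand (2-5 μCi, ~2200 Ci/mmol) into the femoral vein. Killed by cardiac excision at set times. Organs removed, weighed and gamma-counted. % dose/organ is taken against diluted injectate aliquots, with blood and muscle assumed to be 7% and 40% of body weight. Mean of 3 rats ± std dev.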

Rattus norvegicus [12] = assay: Biodistribution of compound in rats blood after an intravenous injection was measured at 24 hr; assay type: ADME, organism-based; details: in vivo; how it was run: as §4
Rattus norvegicus [13] = assay: Biodistribution of compound in rats blood after an intravenous injection was measured at 2 min; assay type: ADME, organism-based; details: in vivo; how it was run: as §4
Rattus norvegicus [14] = assay: Biodistribution of compound in rats blood after an intravenous injection was measured at 30 min; assay type: ADME, organism-based; details: in vivo, 0.5 h; how it was run: as §4
Rattus norvegicus [15] = assay: Biodistribution of compound in rats blood after an intravenous injection was measured at 4 hr; assay type: ADME, organism-based; details: in vivo; how it was run: as §4
Rattus norvegicus [16] = assay: Biodistribution of compound in rats brain after an intravenous injection was measured at 1 hr; assay type: ADME, organism-based; details: in vivo
How it was run: (§5)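 Rats (male Sprague-Dawley, 225-300 g) given the 125I ligand (2-5 μCi, ~2200 Ci/mmol) in 0.2 mL saline via the femoral vein under ether anesthesia, then killed at set times. Whole brain removed, weighed and gamma-counted. % dose/organ is taken against diluted injectate aliquots. Mean of 3 rats ± std dev.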

Rattus norvegicus [17] = assay: Biodistribution of compound in rats brain after an intravenous injection was measured at 24 hr; assay type: ADME, organism-based; details: in vivo; how it was run: as §5
Rattus norvegicus [18] = assay: Biodistribution of compound in rats muscle after an intravenous injection was measured at 1 hr; assay type: ADME, organism-based, Muscle tissue; details: in vivo; how it was run: as §4
Rattus norvegicus [19] = assay: Biodistribution of compound in rats muscle after an intravenous injection was measured at 24 hr; assay type: ADME, organism-based, Muscle tissue; details: in vivo; how it was run: as §4
Rattus norvegicus [20] = assay: Biodistribution of compound in rats muscle after an intravenous injection was measured at 2 min; assay type: ADME, organism-based, Muscle tissue; details: in vivo; how it was run: as §4
Rattus norvegicus [21] = assay: Biodistribution of compound in rats muscle after an intravenous injection was measured at 30 min; assay type: ADME, organism-based, Muscle tissue; details: in vivo, 0.5 h; how it was run: as §4
Rattus norvegicus [22] = assay: Biodistribution of compound in rats muscle after an intravenous injection was measured at 4 hr; assay type: ADME, organism-based, Muscle tissue; details: in vivo; how it was run: as §4
Rattus norvegicus [23] = assay: Biodistribution of compound in rats skin after an intravenous injection was measured at 1 hr; assay type: ADME, organism-based, Zone of skin; details: in vivo; how it was run: as §4
Rattus norvegicus [24] = assay: Biodistribution of compound in rats skin after an intravenous injection was measured at 24 hr; assay type: ADME, organism-based, Zone of skin; details: in vivo; how it was run: as §4
Rattus norvegicus [25] = assay: Biodistribution of compound in rats skin after an intravenous injection was measured at 4 hr; assay type: ADME, organism-based, Zone of skin; details: in vivo; how it was run: as §4
Rattus norvegicus [26] = assay: Biodistribution of compound in rats spleen after an intravenous injection was measured at 1 hr; assay type: ADME, organism-based; details: in vivo; how it was run: as §4
Rattus norvegicus [27] = assay: Biodistribution of compound in rats spleen after an intravenous injection was measured at 24 hr; assay type: ADME, organism-based; details: in vivo; how it was run: as §4
[28] = Ratio of regional brain distribution in striatum to that of cerebellum at 2 min after intravenous injection; assay type: functional; how it was run: as §3
Rattus norvegicus [29] = assay: Biodistribution of compound in rats kidney after an intravenous injection was measured at 1 hr; assay type: ADME, organism-based; details: in vivo; how it was run: as §4

Kp at 4 h [1]: 5.23 | Biodistribution (Rattus norvegicus [2]): 5.23% | Biodistribution (Rattus norvegicus [3]): 56.5 | Biodistribution (Rattus norvegicus [4]): 0.129 | Biodistribution (Rattus norvegicus [5]): 1.03 | Biodistribution (Rattus norvegicus [6]): 0.248 | Biodistribution (Rattus norvegicus [7]): 0.011 | Biodistribution (Rattus norvegicus [8]): 1.455 | Biodistribution (Rattus norvegicus [9]): 7.09% and 5.23% | Biodistribution (Rattus norvegicus [10]): 0.6 | Biodistribution (Rattus norvegicus [11]): 0.847 | Biodistribution (Rattus norvegicus [12]): 0.046 | Biodistribution (Rattus norvegicus [13]): 3.28 | Biodistribution (Rattus norvegicus [14]): 0.773 | Biodistribution (Rattus norvegicus [15]): 0.254 | Biodistribution (Rattus norvegicus [16]): 0.568 | Biodistribution (Rattus norvegicus [17]): 0.001 | Biodistribution (Rattus norvegicus [18]): 8.59 | Biodistribution (Rattus norvegicus [19]): 0.201 | Biodistribution (Rattus norvegicus [20]): 10.8 | Biodistribution (Rattus norvegicus [21]): 9.3 | Biodistribution (Rattus norvegicus [22]): 1.17 | Biodistribution (Rattus norvegicus [23]): 7.42 | Biodistribution (Rattus norvegicus [24]): 0.288 | Biodistribution (Rattus norvegicus [25]): 1.14 | Biodistribution (Rattus norvegicus [26]): 0.123 | Biodistribution (Rattus norvegicus [27]): 0.001 | Biodistribution (Rattus norvegicus [29]): 0.883
SMILES: CN1CCc2cc(Cl)c(O)cc2[C@@H](c2cccc(I)c2)C1
Ratio [28]: 1.28

Reference: ChEMBL document CHEMBL1125639, “Synthesis and resolution of (+-)-7-chloro-8-hydroxy-1-(3'-iodophenyl)-3-methyl-2,3,4,5-tetrahydro- 1H-3- benzazepine (TISCH): a high affinity and selective iodinated ligand for CNS D1 dopamine receptor” (J Med Chem, 1991)
